Columns and labels:
[1] = test system: MDA-MB-231; assay: Antiproliferative activity against human MDA-MB-231 cells assessed as inhibition of cell proliferation measured after 48 hrs by MTT assay; format: functional, cell-based; conditions: MDA-MB-231, 48 h
How it was run: (§1)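 Cells were exposed to test compounds at 1, 5, 10 and 25 µM for 48 h, with each concentration run in triplicate. Untreated cells served as control. Cell viability was measured and IC₅₀ values were derived as mean ± SD of three independent experiments.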

[2] = test system: HCT-116; assay: Antiproliferative activity against human HCT-116 cells assessed as inhibition of cell proliferation measured after 48 hrs by MTT assay; format: functional, cell-based; conditions: HCT-116, 48 h; how it was run: as §1
[3] = test system: HT-29; assay: Antiproliferative activity against human HT-29 cells assessed as inhibition of cell proliferation measured after 48 hrs by MTT assay; format: functional, cell-based; conditions: HT-29, 48 h; how it was run: as §1
[4] = test system: HCT-116; assay: Induction of apoptosis in human HCT-116 cells assessed as live cells at 5 uM measured after 24 hrs by annexin-V/FITC staining based flow cytometry analysis (reference value: 97.1 %); format: functional
[5] = test system: HCT-116; assay: Induction of apoptosis in human HCT-116 cells assessed as early apoptotic cells at 5 uM measured after 24 hrs by annexin-V/FITC staining based flow cytometry analysis (reference value: 0.3 %); format: functional
[6] = test system: HCT-116; assay: Induction of apoptosis in human HCT-116 cells assessed as late apoptotic cells at 5 uM measured after 24 hrs by annexin-V/FITC staining based flow cytometry analysis (reference value: 2.4 %); format: functional
[7] = test system: HCT-116; assay: Induction of apoptosis in human HCT-116 cells assessed as necrotic cells at 5 uM measured after 24 hrs by annexin-V/FITC staining based flow cytometry analysis (reference value: 0.2 %); format: functional
[8] = molecular target: T1, Tubulin (Homo sapiens) (UniProt P68371+Q9H4B7+P0DPH7+P68366+Q13509+Q71U36+P04350+Q3ZCM7+P07437+P68363+Q9BQE3+Q6PEY2+Q13885+Q9BVA1+Q9BUF5); assay: Inhibition of tubulin polymerization in human HCT-116 cells assessed as cell cycle arrest at G1/G0 phase at 12.5 uM measured after 24 hrs by propidium iodide staining based analysis; parameters: scale not given: the % may be the effect or the level left
[9] = molecular target: T1, Tubulin (Homo sapiens); assay: Inhibition of tubulin polymerization in human HCT-116 cells assessed as cell cycle arrest at G2/M phase at 12.5 uM measured after 24 hrs by propidium iodide staining based analysis; parameters: scale not given: the % may be the effect or the level left

Row | SMILES | IC50 [1] | IC50 [2] | IC50 [3] | Activity [4] | Activity [5] | Activity [6] | Activity [7] | Activity [8] | Activity [9]
1 | COc1cc(-c2cc(-c3cccc([N+](=O)[O-])c3)nc(-c3ccccc3)n2)cc(OC)c1OC | 2.44 µM | > 25 µM | > 25 µM |  |  |  |  |  | 
2 | COc1cc(-c2cc(-c3ccc(C)cc3)nc(-c3ccccc3)n2)cc(OC)c1OC | 5.11 µM | 15.7 µM | > 25 µM |  |  |  |  |  | 
3 | COc1cc2c(c(OC)c1OC)-c1ccc(OC)c(=O)cc1[C@@H](NC(C)=O)CC2 [COLCHICINE] | 0.93 µM | 5.13 µM | 5.19 µM | 38.8% | 1.9% | 56.4% | 2.9% |  | 
4 | COc1cc(-c2cc(-c3ccc(Cl)cc3)nc(-c3ccccc3)n2)cc(OC)c1OC | > 25 µM | 7.98 µM | 6.23 µM |  |  |  |  |  | 
5 | COc1cc(-c2cc(-c3ccc(Br)cc3)nc(-c3ccccc3)n2)cc(OC)c1OC | > 25 µM | 4.32 µM | 3.17 µM |  |  |  |  |  | 
6 | COc1cc(-c2cc(-c3ccc(O)cc3O)nc(-c3ccccc3)n2)cc(OC)c1OC | 0.81 µM | 5.89 µM | 4.96 µM | 28.7% | 35.4% | 35.2% | 0.6% | 11.3% | 79.5%
7 | COc1cc(-c2cc(-c3ccc(O)cc3)nc(-c3ccccc3)n2)cc(OC)c1OC | 1.6 µM | 11.8 µM | 11.3 µM |  |  |  |  |  | 
8 | COc1cc(-c2cc(-c3cccs3)nc(-c3ccccc3)n2)cc(OC)c1OC | 5.11 µM | 17 µM | > 25 µM |  |  |  |  |  | 
9 | COc1cc(-c2cc(-c3ccc(N)cc3)nc(-c3ccccc3)n2)cc(OC)c1OC | 1.01 µM | 12.3 µM | > 25 µM |  |  |  |  |  | 
10 | COc1cc(-c2cc(-c3cccc(O)c3)nc(-c3ccccc3)n2)cc(OC)c1OC | 1.99 µM | 20.4 µM | > 25 µM |  |  |  |  |  | 
11 | COc1cc(-c2cc(-c3cccc4ccccc34)nc(-c3ccccc3)n2)cc(OC)c1OC | 3.24 µM | 4.93 µM | 4.73 µM | 23.7% | 26.4% | 49.6% | 0.3% | 78.5% | 8.1%
12 | COc1ccc(-c2cc(-c3cc(OC)c(OC)c(OC)c3)nc(-c3ccccc3)n2)cc1 | 3.39 µM | 4.78 µM | 4.23 µM | 28.3% | 22.5% | 48.3% | 0.9% | 5.6% | 88.8%
13 | COc1ccc(-c2cc(-c3cc(OC)c(OC)c(OC)c3)nc(-c3ccccc3)n2)c(OC)c1 | 1.44 µM | > 25 µM | > 25 µM |  |  |  |  |  | 
14 | COc1cc(-c2cc(-c3ccccc3)nc(-c3ccccc3)n2)cc(OC)c1OC | 5.87 µM | 9.95 µM | 7.93 µM |  |  |  |  |  | 
